We go through 2 compounds from ChEMBL document CHEMBL1687715, “Therapeutic activity of an anti-idiotypic antibody-derived killer peptide against influenza A virus experimental infection” (Antimicrob Agents Chemother, 2008).

Calls of active or inactive are those of the source. The calls are words filed in the database; no cut-off is given here.

Data set [1] concerns Influenza A virus. Nature of the data set: microbe, parasite or virus in culture. Conditions: LLC-MK2, 6 h. The class given is functional.
Data set [2] relates to Influenza A virus. Briefly: Antiviral activity against Influenza A virus/NWS/1933(H1N1) infected in BALB/c mouse assessed as reduction in mortality rate at 100 ug, ip administered once daily for 10 days and dosed 30 mins post infection relative to untreated control. The class given is functional, Influenza A virus (A/NWS/1933(H1N1)). In short, it runs like this:
(§1)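 BALB/c males, 4 weeks old, about 20 g, 10 per group, randomised. Daily i.p. treatment (50 or 100 μg/mouse, or 2 mg/mouse) in 100 μl 0.9% NaCl, starting 30 min after intranasal challenge and repeated for the next 10 days. Placebo was diluent. Mortality rate ratio versus placebo was derived by proportional hazards regression, with 95% CI.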

The subject of data set [3] is Influenza A virus. Nature of the data set: microbe, parasite or virus in culture. In kind it is functional. Particulars: LLC-MK2, 6 h. This is another data set of the same source.
The test system of data set [4] is Influenza A virus. Nature of the data set: microbe, parasite or virus in culture. Conditions: LLC-MK2, 8 h. In kind it is functional.
In data set [5] the test system is Influenza A virus. Briefly: Antiviral activity against Influenza A virus/NWS/1933(H1N1) infected in BALB/c mouse assessed reduction in viral load in lung at 50 ug, ip measured after 6 days postinfection relative to untreated control. The class given is functional, organism-based. Conditions: Influenza A virus (A/NWS/1933(H1N1)). In short, it runs like this:
(§2)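 Groups of 5 infected BALB/c mice, dosed i.p. daily, were killed on day 6 p.i. Each lung was weighed and homogenised in RPMI 1640. Titre was by TCID50 on MDCK monolayers: 10-fold dilutions, eight wells each, 3 days, cytopathic effect scored. Expressed per gram of lung; five homogenates per group, mean ± SD.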

Data set [6] has as its system MDCK. Briefly: Cytotoxicity against MDCK cells assessed as effect on cell viability at 4 ug/ml. The class given is cell-based, Canis lupus familiaris. Conditions: dog. In short, it runs like this: (§3)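 Uninfected confluent monolayers were exposed to 4 μg/ml or left untreated. Viability was assessed by dye exclusion and MTT assay. DNA and RNA synthesis were measured by 48 h labelling with 10 μCi/ml [3H]thymidine or [3H]uridine, followed by counting of trichloroacetic acid-insoluble radioactivity.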

Data set [7] has as its system Influenza A virus. Nature of the data set: microbe, parasite or virus in culture. The class given is functional. Conditions: LLC-MK2, 8 h. This is another data set of the same source.
The subject of data set [8] is Influenza A virus. Nature of the data set: Antiviral activity against Influenza A virus/NWS/1933(H1N1) infected in BALB/c mouse assessed as reduction in mortality rate at 50 ug, ip administered once daily for 10 days and dosed 30 mins post infection relative to untreated control. The class given is functional, organism-based. Particulars: Influenza A virus (A/NWS/1933(H1N1)). In short, it runs like this: as §1

The test system of data set [9] is Influenza A virus. Nature of the data set: microbe, parasite or virus in culture. In kind it is functional. Conditions: LLC-MK2, 8 h. The source holds these as a separate data set.
Data set [10] deals with Influenza A virus. Briefly: Antiviral activity against Influenza A virus/parrot/Ulster/73(H7N1) infected in LLC-MK2 cells assessed as of reduction in optical density values at 4 ug/ml using human RBCs by hemadsorption assay. The class given is functional, organism-based. Particulars: A/parrot/Ulster/73(H7N1), Erythrocyte.
In data set [11] the test system is Influenza A virus. Nature of the data set: microbe, parasite or virus in culture. Conditions: LLC-MK2, 4 h. The class given is functional.
The subject of data set [12] is Influenza A virus. Nature of the data set: Antiviral activity against Influenza A virus/parrot/Ulster/73(H7N1) infected in MDCK cells assessed as of reduction in optical density values at 4 ug/ml using human RBCs by hemadsorption assay. Conditions: A/parrot/Ulster/73(H7N1), Erythrocyte. In kind it is functional, organism-based.
Data set [13] relates to Influenza A virus. Briefly: microbe, parasite or virus in culture. In kind it is functional. Conditions: LLC-MK2, 2 h.
Data set [14] has as its system MDCK. Briefly: Cytotoxicity against MDCK cells assessed as effect on RNA synthesis at 4 ug/ml. Conditions: dog. The class given is cell-based, Canis lupus familiaris. In short, it runs like this:
as §3

In data set [15] the test system is Influenza A virus. Briefly: microbe, parasite or virus in culture. The class given is functional. Conditions: LLC-MK2, 6 h. This is another data set of the same source.
The test system of data set [16] is Influenza A virus. Briefly: microbe, parasite or virus in culture. The class given is functional. Particulars: LLC-MK2, 2 h. The source holds these as a separate data set.
The test system of data set [17] is LLC-MK2. Briefly: Cytotoxicity against monkey LLC-MK2 cells assessed as effect on cell viability at 4 ug/ml. In kind it is cell-based, Macaca mulatta. Particulars: rhesus monkey. In short, it runs like this: as §3
Data set [18] relates to Influenza A virus. Briefly: microbe, parasite or virus in culture. In kind it is functional. Conditions: LLC-MK2, 6 h. The source holds these as a separate data set.
Data set [19] relates to Influenza A virus. Nature of the data set: microbe, parasite or virus in culture. In kind it is functional. Conditions: LLC-MK2, 6 h. This is another data set of the same source.
Data set [20] deals with Influenza A virus. Nature of the data set: Antiviral activity against Influenza A virus/NWS/1933(H1N1) infected in BALB/c mouse assessed as survival rate at 50 ug, ip administered once daily for 10 days and dosed 30 mins post infection. The class given is functional, organism-based. Particulars: Influenza A virus (A/NWS/1933(H1N1)). In a few lines: (§4)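 Male BALB/c mice, 4 weeks old, 10 per group. Given i.p. in 100 μl 0.9% NaCl once daily from 30 min post-challenge through the next 10 days; diluent for placebo. Survival was checked daily for 30 days, and day-30 survivors were counted as cured. Curves were compared by log-rank test. Four experiments were run.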

The subject of data set [21] is Influenza A virus. Briefly: microbe, parasite or virus in culture. The class given is functional, organism-based. Particulars: LLC-MK2, 24 h.
For data set [22], the system named is Influenza A virus. Nature of the data set: Antiviral activity against Influenza A virus/NWS/1933(H1N1) infected in BALB/c mouse assessed reduction in viral load in lung at 100 ug, ip measured after 6 days postinfection relative to untreated control. The class given is functional, Influenza A virus (A/NWS/1933(H1N1)). In short, it runs like this:
as §2

Data set [23] relates to LLC-MK2. Briefly: Cytotoxicity against monkey LLC-MK2 cells assessed as effect on DNA synthesis at 4 ug/ml. The class given is cell-based, Macaca mulatta. Particulars: rhesus monkey. In a few lines: as §3
Data set [24] concerns Mus musculus. Briefly: Toxicity in Influenza A virus/NWS/1933(H1N1) infected BALB/c mouse assessed as incidence of mouse death at 100 ug, ip administered once daily for 10 days and dosed 30 mins post infection. Conditions: in vivo. In kind it is organism-based.
The subject of data set [25] is Mus musculus. Briefly: Toxicity in Influenza A virus/NWS/1933(H1N1) infected in BALB/c mouse assessed as effect on motor activity at 100 ug, ip administered once daily for 10 days and dosed 30 mins post infection. The class given is organism-based. Particulars: in vivo.
Data set [26] has as its system MDCK. Briefly: Cytotoxicity against MDCK cells assessed as effect on DNA synthesis at 4 ug/ml. In kind it is cell-based, Canis lupus familiaris. Particulars: dog. In short, it runs like this:
as §3

Data set [27] concerns Influenza A virus. Briefly: microbe, parasite or virus in culture. The class given is functional. Particulars: LLC-MK2, 8 h. This is another data set of the same source.
Data set [28] has as its system Influenza A virus. Nature of the data set: microbe, parasite or virus in culture. Conditions: LLC-MK2, 4 h. In kind it is functional. This is another data set of the same source.
Data set [29] concerns Mus musculus. Briefly: Toxicity in Influenza A virus/NWS/1933(H1N1) infected in BALB/c mouse assessed as weight loss at 100 ug, ip administered once daily for 10 days and dosed 30 mins post infection. Conditions: in vivo. In kind it is organism-based.
For data set [30], the system named is Influenza A virus. Briefly: Antiviral activity against Influenza A virus/NWS/1933(H1N1) infected in BALB/c mouse assessed as survival rate at 100 ug, ip administered once daily for 10 days and dosed 30 mins post infection. In kind it is functional, Influenza A virus (A/NWS/1933(H1N1)). In a few lines:
as §4

Data set [31] relates to LLC-MK2. Briefly: Cytotoxicity against monkey LLC-MK2 cells assessed as effect on RNA synthesis at 4 ug/ml. In kind it is cell-based, Macaca mulatta. Particulars: rhesus monkey. In short, it runs like this:
as §3

The subject of data set [32] is Influenza A virus. Briefly: Antiviral activity against Influenza A virus/NWS/1933(H1N1) infected in BALB/c mouse assessed as reduction in mortality rate at 2 mg, ip administered once daily for 10 days and dosed 30 mins post infection relative to untreated control. In kind it is functional, Influenza A virus (A/NWS/1933(H1N1)). In short, it runs like this: as §1
Data set [33] has as its system Influenza A virus. Briefly: Antiviral activity against Influenza A virus/NWS/1933(H1N1) infected in BALB/c mouse assessed as survival rate at 2 mg, ip administered once daily for 10 days and dosed 30 mins post infection. In kind it is functional, Influenza A virus (A/NWS/1933(H1N1)). In short, it runs like this: as §4

For the compound H-AKVTMTCSAS-OH, the inhibition (usually the share of the control response that was lost under treatment) at 4 µg/mL was 86.1% in [1]; 49.7% in data set [3]; 71.2% in data set [4]; 46.5% in [7]; 26.8% in data set [9]; 62.4% in data set [11]. Moreover, the inhibition at 4 µg/mL in data set [13] was determined as 59.1%; in data set [15], 65.2%; in [16], 96.3%; in data set [18], 76.9%; in data set [19], 88.9%; in data set [27], 93.6%. In [28], this compound had an inhibition at 4 µg/mL of 45.1%. The “inhibition (INH)” value in data set [2] stood at 72%. Also, the result in [5] was Active. Also, the Activity result in data set [6], in [14], in [17], in data set [23], in data set [24] and in [25] was “Non-toxic” each time. In addition, the Activity entry in data set [26], in data set [29] and in [31] was “Non-toxic” each time. Further, the outcome in data set [8] and in [20] was inactive. Besides, the inhibition result in [10] and in [12] was “Active” in each case. Moreover, the EC50 (commonly the concentration that produces a half-maximal response) in data set [21] came to 2.69 µM. In data set [22], the “fold change (FC)” value came out at 2. For the same compound, the Survival in data set [30] amounted to 50%.

On to `NC12CC3CC(CC(C3)C1)C2` [AMANTADINE], for which the “inhibition (INH)” value in data set [32] worked out at 77%. In data set [33], the Survival amounted to 50%.
